CHT PAM: CHT positive allosteric modulators, primary screen, cell-based, membrane potential dye, choline EC20; High affinity choline transporter 1 (Homo sapiens), Q9GZV3; CHT-expressing cells; hits give high values; LV-AA mutant CHT in HEK293 cells; B-score at 10 µM; 310,000 compounds, 0.49% hits; AID 488977, 2010;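 active = initial fluorescence not abnormally high and integrated response B-score, plate-corrected, over 3 SD above library mean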
Target sequence (Q9GZV3 whole entry, looked up): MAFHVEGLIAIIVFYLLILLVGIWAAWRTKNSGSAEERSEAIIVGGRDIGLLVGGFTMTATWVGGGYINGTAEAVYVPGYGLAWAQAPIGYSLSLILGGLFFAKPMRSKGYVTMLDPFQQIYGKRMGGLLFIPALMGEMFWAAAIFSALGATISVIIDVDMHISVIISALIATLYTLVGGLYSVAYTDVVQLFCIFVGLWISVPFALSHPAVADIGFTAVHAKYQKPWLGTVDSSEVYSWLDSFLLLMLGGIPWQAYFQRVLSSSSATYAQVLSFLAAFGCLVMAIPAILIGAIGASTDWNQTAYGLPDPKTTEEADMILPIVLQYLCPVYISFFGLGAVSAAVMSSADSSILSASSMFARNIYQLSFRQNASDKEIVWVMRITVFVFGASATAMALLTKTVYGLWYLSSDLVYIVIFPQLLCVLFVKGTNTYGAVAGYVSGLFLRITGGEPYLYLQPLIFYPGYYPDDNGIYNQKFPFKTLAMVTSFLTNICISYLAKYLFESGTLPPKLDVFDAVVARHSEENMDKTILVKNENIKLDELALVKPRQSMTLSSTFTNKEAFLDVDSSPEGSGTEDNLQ
Rad51 HR inh: human RAD51 strand exchange inhibitors, primary screen, biochemical, fluorescence. DNA repair protein RAD51 homolog 1 (Homo sapiens), Q06609. hRad51 DNA strand exchange, fluorescence dequenching. 200,000 compounds, 0.085% hits. inhibition, % at 10 µM;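 active = inhibition above 40% at the single screening dose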;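 note: 0% = DMSO control wells and 100% = blanks with heterologous ssDNA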
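Test system – preformed human Rad51 ssDNA filaments · Reagent – Donor/quencher-labelled 47-bp dsDNA substrate · Incubation – 37 °C 15-min filament assembly, 30-min compound preincubation, 15-min exchange · Signal – FRET fluorescence dequenching, excitation 485 nm, emission 520 nm · Read-out – percent inhibition from fluorescence, normalised to plate control and blank means · Benchmarks – plate control and blank wells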
KCC2 mod: KCC2 cotransporter modulators, thallium flux, primary screen, cell-based, HEK293 KCC2, FluoZin-2 fluorescence, MLSMR | AID 1456, 2008 | B-score of Tl+ flux slope (higher = more flux/activation; lower = inhibition) at 10 µM | 190,000 compounds, 2.2% hits | KCC2 cells, thallium flux FluoZin-2 fluorescence;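 active = thallium flux slope and its plate-corrected score both differing from the plate sample mean at a set confidence after two filtering rounds, in either direction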;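 note: slope of fluorescence scaled to starting intensity during 10 to 20 s after thallium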
CHT inh: inhibitors of human choline transporter CHT. 310,000 compounds, 0.86% hits. High affinity choline transporter 1 (Homo sapiens), Q9GZV3. CHT-expressing cells, membrane potential dye, choline response; hits give low values. B-score at 10 µM. AID 488975, 2010;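 active = B-score over 3 SD under the library average, and starting fluorescence ratio not unusually high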;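 note: choline stimulus applied at its EC90 after an EC20 pre-addition; B-score computed on integrated fluorescence ratio after choline addition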
CHT act confirm: CHT activators, confirmation, cell-based, membrane potential dye, duplicate | 2,500 compounds, 91% hits | shares compounds with CHT PAM | AID 504833, 2011 | CHT-expressing cells, membrane potential dye fluorescence (FDSS); % of choline EC20–EC90 response window; HEK293 expressing CHT LV-AA mutant; choline added at its EC20 | activation, % at 10 µM;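 active = primary screen active, with duplicate mean activation above negative control mean plus 3 SD, cut at about 11% in these data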
HEK293 MP dye: membrane potential response in parental HEK293 cells, counter-screen for CHT activator project, cell-based, membrane potential dye; shares compounds with CHT PAM; membrane potential dye fluorescence (FDSS); measured after EC20 choline addition; ratio readout change at 10 µM, hits read low; 2,500 compounds, 62% hits; AID 623908, 2012;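 active = duplicate-averaged ratio beyond 3 SD from buffer wells, up or down, though filed actives are nearly all decreases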
Active calls of the source: *. Hits are enriched below; roughly 2.6% of the tested compounds scored in any of these assays.

COc1cc(/C=C2\SC(=S)N(C(Cc3ccccc3)C(=O)O)C2=O)ccc1O (stereo unspecified) was read as CHT PAM inactive, Rad51 HR inh -78, KCC2 mod -0.65 and CHT inh inactive.
Screening COc1cc(-c2nc(CN3CCN(CC(C)C)C(=O)[C@@H]3C)c(C)o2)ccc1F returned CHT PAM inactive, Rad51 HR inh -2, KCC2 mod -0.75 and CHT inh inactive.
`Cc1cc(N2CCN(C(=O)Nc3ccc(F)cc3F)CC2)c2ccccc2n1` gave CHT PAM 6.6*, CHT inh inactive, CHT act confirm 53* and HEK293 MP dye -71*.
Screening COc1ccccc1C(=O)NC(=O)COC(=O)CCNS(=O)(=O)c1ccccc1 returned CHT PAM inactive and CHT inh inactive.
Screening Nc1c2c(nc3ccn(Cc4ccccc4)c(=O)c13)CCC2 returned CHT PAM 7*, Rad51 HR inh 3, KCC2 mod -0.091, CHT inh inactive, CHT act confirm 54* and HEK293 MP dye -50*.
`Clc1ccc(COn2c(-c3ccccc3)nc3ccccc32)cc1` gave CHT PAM 6.5*, Rad51 HR inh -1, KCC2 mod -0.36, CHT inh inactive, CHT act confirm 26* and HEK293 MP dye inactive.
`N#Cc1ccccc1NC(=O)C(=O)NCCCN1CCCC1=O` gave CHT PAM inactive and CHT inh inactive.
`CCCCCCCCCn1c2c(c(=N)c3c1CCC3)CCC2` gave CHT PAM 11*, Rad51 HR inh 9, KCC2 mod 0.082, CHT inh inactive, CHT act confirm 82* and HEK293 MP dye -61*.
For NC1=Nc2cccc3cccc1c23 the results were CHT PAM inactive, Rad51 HR inh 3, KCC2 mod -0.1, CHT inh inactive, CHT act confirm 45* and HEK293 MP dye -65*.
`Cc1onc(-c2c(Cl)cccc2Cl)c1CO/N=C(\C#N)c1c(Cl)cccc1Cl` gave CHT PAM inactive, Rad51 HR inh -13, KCC2 mod -0.5 and CHT inh inactive.
`O=C(Nc1ccc2ccccc2c1)C(c1ccccc1)C1CCCC1` (stereo unspecified) gave CHT PAM inactive, Rad51 HR inh -1, KCC2 mod -0.41, CHT inh inactive, CHT act confirm 24* and HEK293 MP dye inactive.
`COc1ccc(Nc2ccnc3ccccc23)cc1` gave CHT PAM 6.6*, Rad51 HR inh 1, KCC2 mod -0.51, CHT inh inactive, CHT act confirm 28* and HEK293 MP dye -55*.
Screening CC(=O)c1ccc(OCCCC(=O)Nc2cccc(-c3nn[nH]n3)c2)cc1 returned CHT PAM inactive and CHT inh inactive.
CC1CCCCN1C(=O)c1ccc(C(=O)N2CCCCC2C)cc1 (stereo unspecified) was read as CHT PAM inactive and CHT inh inactive.
`O=C([C@@H]1Cc2ccccc2CN1)N1CCN(Cc2ccccc2)CC1` gave CHT PAM inactive and CHT inh inactive.
C/C(CC(=O)NCc1ccccc1Cl)=N/NC(=O)c1ccccn1 was read as CHT PAM inactive and CHT inh inactive.
For CCn1c(SCC(=O)Nc2ccccc2C(=O)OC)nnc1-c1ccc(N)cc1 the results were CHT PAM inactive, Rad51 HR inh 0, KCC2 mod -0.64 and CHT inh inactive.
CSCC[C@H](NS(=O)(=O)c1ccc(C)cc1)C(=O)N1CCC(C(=O)N[C@@H](C)C(=O)O)CC1 was read as CHT PAM inactive and CHT inh inactive.
CCn1nnnc1NCc1ccc(OCc2ccc(F)cc2Cl)c(OC)c1 was read as CHT PAM inactive, Rad51 HR inh 0, KCC2 mod -0.088 and CHT inh inactive.
